We go through five compounds from ChEMBL document CHEMBL1764996, “Synthesis and separation of the enantiomers of the neuropeptide S receptor antagonist (9R/S)-3-oxo-1,1-diphenyl-tetrahydro-oxazolo[3,4-a]pyrazine-7-carboxylic acid 4-fluoro-benzylamide (SHA 68)” (J Med Chem, 2011).

Active and inactive are the calls of the source. The calls are words filed in the database; no cut-off is given here.

Assay type in all cases: functional, cell-based
The target in experiment [1] is T1, Neuropeptide S receptor (Mus musculus) (UniProt Q8BZP8).
T1 sequence (whole entry): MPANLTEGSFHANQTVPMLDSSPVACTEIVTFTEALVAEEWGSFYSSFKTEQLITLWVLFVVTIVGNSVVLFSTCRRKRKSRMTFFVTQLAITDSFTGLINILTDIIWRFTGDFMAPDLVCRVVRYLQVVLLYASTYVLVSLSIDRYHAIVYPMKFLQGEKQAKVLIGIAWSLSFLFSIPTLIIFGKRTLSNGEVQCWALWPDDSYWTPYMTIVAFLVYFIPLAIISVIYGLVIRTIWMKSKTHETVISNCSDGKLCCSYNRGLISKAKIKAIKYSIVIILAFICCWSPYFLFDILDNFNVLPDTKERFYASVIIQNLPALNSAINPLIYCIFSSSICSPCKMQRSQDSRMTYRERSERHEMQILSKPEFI
Briefly: Agonist activity at mouse NPSR expressed in HEK293 cells assessed as induction of calcium mobilization at up to 10 uM after 30 mins. The essentials:
(§1)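 HEK293 lines stably expressing human NPSR Ile107 or murine NPSR were grown in DMEM with 10% FBS, 2 mM L-glutamine and hygromycin B (100 mg/L) at 37 °C, 5% CO2. Cells were plated on poly-D-lysine wells and loaded with Fluo-4 AM (3 µM), probenecid 2.5 mM and 0.01% pluronic for 30 min at 37 °C. They were then read in HBSS/20 mM HEPES with probenecid and Brilliant Black on a FlexStation at 37 °C. Peak fluorescence change was taken as % baseline and fitted logistically for potency and maximal effect. Data are mean ± sem, n≥4 in duplicate.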

Experiment [2] concerns the target T2, Neuropeptide S receptor (Homo sapiens, UniProt Q6W5P4). The experiment can be described thus: (§2) Agonist activity at human NPSR Ile107 expressed in HEK293 cells assessed as induction of calcium mobilization after 30 mins. The essentials:
as §1

Experiment [3] deals with T3, Neuropeptide S receptor (Homo sapiens) (UniProt Q6W5P4).
T3 sequence (whole entry): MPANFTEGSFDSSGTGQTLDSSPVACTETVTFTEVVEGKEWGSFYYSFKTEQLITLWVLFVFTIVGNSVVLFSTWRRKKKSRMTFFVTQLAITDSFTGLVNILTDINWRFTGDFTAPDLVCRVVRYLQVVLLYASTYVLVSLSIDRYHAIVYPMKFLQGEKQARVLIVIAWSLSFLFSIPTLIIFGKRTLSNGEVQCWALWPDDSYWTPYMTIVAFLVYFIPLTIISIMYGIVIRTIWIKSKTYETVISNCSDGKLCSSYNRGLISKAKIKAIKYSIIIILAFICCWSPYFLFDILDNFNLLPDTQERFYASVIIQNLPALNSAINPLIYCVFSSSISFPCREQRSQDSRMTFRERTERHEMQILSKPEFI
Described as §2. The procedure, abridged: as §1

The target in experiment [4] is T2, Neuropeptide S receptor. The experiment can be described thus: (§3) Agonist activity at human NPSR Asn107 expressed in HEK293 cells assessed as induction of calcium mobilization after 30 mins. The essentials: (§4)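 HEK293 cells stably expressing human NPSR Asn107 were kept in DMEM with 10% FBS, 2 mM glutamine and zeocin (100 mg/L) at 37 °C, 5% CO2. Cells were seeded on poly-D-lysine plates and loaded next day with 3 µM Fluo-4 AM, 2.5 mM probenecid and 0.01% pluronic acid for 30 min at 37 °C. Assay buffer was HBSS with 20 mM HEPES, 2.5 mM probenecid and 500 µM Brilliant Black. Fluorescence was read on a FlexStation at 37 °C. Response was the maximal fluorescence change as % of baseline. Potency and maximal effect came from nonlinear regression, with mean ± sem of ≥4 experiments in duplicate.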
In general terms: A change in cytosolic calcium serves as a functional read-out for many receptors and channels.

For experiment [5], the target named is T3, Neuropeptide S receptor (Homo sapiens). The experiment is described as §3. The essentials: as §4
For experiment [6] the target is unchanged. The experiment can be described thus: Agonist activity at human NPSR Ile107 expressed in HEK293 cells assessed as induction of calcium mobilization after 30 mins relative to control. The essentials:
as §1

For experiment [7] the target is unchanged. The experiment can be described thus: Agonist activity at human NPSR Asn107 expressed in HEK293 cells assessed as induction of calcium mobilization after 30 mins relative to control. The essentials:
as §4

Experiment [8] has as its target T1, Neuropeptide S receptor (Mus musculus). Briefly: Agonist activity at mouse NPSR expressed in HEK293 cells assessed as induction of calcium mobilization after 30 mins relative to control. The essentials: as §1
Experiment [9] has the same target. The experiment can be described thus: (§5) Agonist activity at mouse NPSR expressed in HEK293 cells assessed as induction of calcium mobilization after 30 mins. The procedure, abridged: as §1
In experiment [10] the target is T4, Neuropeptide S receptor (Mus musculus, UniProt Q8BZP8).
T4 sequence (Q8BZP8 whole entry): T1 sequence (whole entry)
Described as §5. The procedure, abridged: as §1

On to `O=C(NCc1ccc(F)cc1)N1CCN2C(=O)OC(c3ccccc3)(c3ccccc3)[C@H]2C1`, for which, in experiment [1], the result was inactive.

With `O=C(NCc1ccc(F)cc1)N1CCN2C(=O)OC(c3ccccc3)(c3ccccc3)C2C1` (single isomer, unassigned), the result in experiment [1] was inactive.

Consider `O=C(NCc1ccc(F)cc1)N1CCN2C(=O)OC(c3ccccc3)(c3ccccc3)[C@@H]2C1`, for which, in [1], the result was inactive.

Broadly, the pEC50 is the EC50 on a negative log10 scale, so that one unit is a factor of ten. As a reminder, the Emax is the maximal effect, on the per cent scale that the assay sets. Turning to “H-SFRNGVGTGMKKTSFQRAKS-OH [NEUROPEPTIDE S]”, the pEC50 was found to be 9.17 in [2] and 9.07 in [4]. The Activity entry in [3] and in experiment [5] was “Dose-dependent effect” in each case. Besides, the maximum response (Emax) was found to be 333% in [6] and 316% in experiment [7].

Broadly, the EC50 is the concentration that produces a half-maximal response. Regarding H-SFRNGVGSGAKKTSFRRAKQ-OH, the Emax in experiment [8] worked out at 250%. Also, in experiment [9], the Activity result is “Dose-dependent effect”. Further, the concentration giving a half-maximal response (EC50) in experiment [10] was 1.07 nM.
